The test system of this series is MS2 coat protein. Kind of series: apparent Kd, MS2 coat protein; higher = weaker binding; RNA-MaP array; FMN 200 µM where present. The essentials: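 Stalled E. coli RNA polymerase transcribed the designs on Illumina sequencing-chip clusters. SNAP-549-labelled MS2 coat protein was titrated from 0.7 or 1.5 nM, doubling to 3 µM, without and then with constant ligand, in 100 mM Tris-HCl pH 7.5, 80 mM KCl, 4 mM MgCl2, BSA, DTT, yeast tRNA and Tween-20. Per-cluster binding curves were fitted to green signal normalised to red-channel RNA signal and control-cluster median Fmax. The apparent Kd is the median of the filtered fits.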

[1] abbreviates: designed as: ON switch for flavin mononucleotide, no ligand.
[2] abbreviates: ligand present: flavin mononucleotide, designed as: ON switch for flavin mononucleotide.
Where [3] appears, read: designed as: OFF switch for flavin mononucleotide, no ligand.
The mark [4] stands for this setting: ligand present: flavin mononucleotide, designed as: OFF switch for flavin mononucleotide.

In the case of “AUACUCAUGUAAGGAUAUGCAGCCGAAACGGCUGCAGAAGGUACUAAAAUACAUGAGGAUCACCCAUGUCUUUUUAAUUUAGAC”, the “apparent Kd” value runs as follows: under setting [1], 258 nM; under setting [2], 255 nM.

For the sequence “CCGAGAAGGACAGGAUAUGGACAUGAGGAUCACCCAUGUACAUGGGAAUAUAUACUGAAUUUUUACUAGAAGGGUUACAUAAAU”, the “apparent Kd” value under setting [3] came out at 19.3 nM and the “apparent Kd” value under setting [4] turned out to be 14.9 nM.

Regarding “AUUUAGUGCGAGAAGGCGUGGUCACAUGAGGAUCACCCAUGUCAGUACACGAGGAUAUCGAUUCGCUAUGUAAACAUAUGCGAC”, the “apparent Kd” value under setting [1] stood at 66.8 nM and the “apparent Kd” value under setting [2] worked out at 6.62 nM.

On to “UUCAGGGAUCAAGGAUAUCUAUAAUCAUGCGGACAUGAGGAUCACCCAUGUUGAUUACCCAUGAGGGAGAAGGUGAACAUGAGG”, for which the “apparent Kd” value runs as follows: under setting [1], 40.1 nM; under setting [2], 16.7 nM.

On to “GCACUUUUAUUUUAACCGUUUCGAACAUGAGGAUCACCCAUGUAGGAUAUGCUAAAAGUUGUGAUGCAGAAGGACAUUAAGUGC”, for which the “apparent Kd” value reads like this: under setting [3], 7.15 nM; under setting [4], 7.29 nM.

“UGGUACAUGGGAGGAUAUCAUGUGAUAACAUGAGGAUCACCCAUGUCGAUGGAGACAUCGGAGAUUGAGAAGGCCCAUGUACCU”: the “apparent Kd” value is, setting by setting: under setting [1], 1190 nM; under setting [2], 96.5 nM.

On to “GACAUUGGCAAGAAGGCAAACAUGAGGAUCACCCAUGUUCUGCAUGUAUAUUGAGGAUAUUGCCAAUGUAUGUGGAUCACCCAA”, for which the “apparent Kd” value is, setting by setting: under setting [3], 6.36 nM; under setting [4], 23.3 nM.

On to “UCGGCGCGAGGAUAUGCGGCUGGUGCUUCGGGCCCUGGCGUACAUGAGGAUCACCCAUGUAGAAGGCGCGCCGC”, for which the “apparent Kd” value is 11.7 nM under setting [3] and 14.7 nM under setting [4].

Turning to “GUCAGCUCGUGAGGAUAUACAACACUGCUUCGGCAGUGUAUUAAGAUCACAUGAGGAUCACCCAUGUAGAAGGCACGAGCUGAG”, the “apparent Kd” value runs as follows: under setting [3], 13 nM; under setting [4], 200 nM.

“AUCAGCUUGACAGGAUAUACAUGUCAGCGAAAGCUGACAAUCUUAAUAACAUGAGGAUCACCCAUGUAGAAGGGUCGAGCUGAU”: the “apparent Kd” value under setting [3] was 18.1 nM and the “apparent Kd” value under setting [4] is 32.4 nM.

For the sequence “CACAGGGCAGGAUAUACGAACAUGUCGCCAGAUGUCAUGGUACAUGAGGAUCACCCAUGUAGAAGGGCGUUGAU”, the “apparent Kd” value came to 50.5 nM under setting [3] and 52.8 nM under setting [4].

As for “AGUCGGAGCGGAGGAUAUACAUGAGGAUCACCCAUGUAAUAAAGUGAAGCCUGGAAACAGGCAAUGUAGAAGGCUGCUCCGACA”, the “apparent Kd” value stood at 11 nM under setting [3] and 74.8 nM under setting [4].

“UUACUCAUGUAAGGAUAUGCAGCCGUUUCGGCUGCAGAAGGUACUAUAAUACAUGAGGAUCACCCAUGUCUAUACAAUAAAGAC”: the “apparent Kd” value by setting is: under setting [1], 62.9 nM; under setting [2], 26 nM.

Turning to “GUCAGCUCGUGAGGAUAUAUAUUAACAUGAGGAUCACCCAUGUAAGAUCAGCUUCGGCAGUUAAUAUAGAAGGCACGAGCUGAC”, the “apparent Kd” value was found to be 168 nM under setting [3] and 188 nM under setting [4].

“CGCUCACAUGAGGAUCACCCAUGUCCUAGGAGGUCAGGAUAUAGCUCGCAUGCGUUGAGGCUAGAAGGGACAGCUG”: the “apparent Kd” value by setting is: under setting [1], 259 nM; under setting [2], 74.7 nM.

For the sequence “UAGGUGUGAGGAUAUGGUAAAGAUAAGAUGAUGAAAGAACUCCAGAAGGCACAUGAGGAUCACCCAUGUAGAUG”, the “apparent Kd” value reads like this: under setting [3], 28 nM; under setting [4], 70.8 nM.

Regarding “CCGGACAUUCGGACAUGAGGAUCACCCAUGUAGGCGGAUUCACAGGAUAUAAGUUCGUCCGAGACUUAGAAGGGUGGCUUCCGA”, the “apparent Kd” value is, setting by setting: under setting [1], 119 nM; under setting [2], 54.6 nM.

Take “GACCUACAUGAGGAUCACCCAUGUCAGGAUAUUUAACCGAUGUCACCCAUCGGUCCUUAGAGAAGGGAUGUGGC”: the “apparent Kd” value stood at 15 nM under setting [3] and 14.9 nM under setting [4].

In the case of “AUGGGACAUGAGGAUCACCCAUGUUAGGAUAUCUCCUUAGUAACGAUCAGGCUAUAGGAGAGAAGGAACGGUCC”, the “apparent Kd” value is, setting by setting: under setting [3], 258 nM; under setting [4], 272 nM.

On to “UAAUAAAACGAUCGGCGGUCCAUACAUGAGGAUCACCCAUGUAGAAGGCACUCUACAAAGUAGAGUGAGGAUAUACAAGAUCGA”, for which the “apparent Kd” value is, setting by setting: under setting [3], 15 nM; under setting [4], 258 nM.

Regarding “AUACCUUAUGAGAAGGCGGUCAUGAAACAUGAUCGAGGAUAUCAUGUAAACAUGAGGAUCACCCAUGUAUGGGUAUUAUGGUAC”, the “apparent Kd” value reads like this: under setting [1], 38.2 nM; under setting [2], 10.2 nM.

Regarding “GACCUACAUGAGGAUCACCCAUGUGAGGAUAUAUUGUUAUUUUUAAUAUUUUUUAGUGGUAGAAGGCGCGUGAU”, the “apparent Kd” value reads like this: under setting [3], 18.4 nM; under setting [4], 17.3 nM.

On to “CCCACGAAAGUCGAACGAUGUAGCAGAAGGACAUGAGGAUCACCCAUGUCAGCUGUAACAGCCAUGUAGGAUAUGCUACAUGGG”, for which the “apparent Kd” value under setting [3] turned out to be 6.05 nM and the “apparent Kd” value under setting [4] was 5.77 nM.

Turning to “AUAAAACAUGAGGAUCACCCAUGUCAGGAUAUACCAUUCCCAUGCCAGCAUUAAAAUGGUAGAAGGGACAUGGC”, the “apparent Kd” value amounted to 49.2 nM under setting [3] and 27.2 nM under setting [4].

As to “GAGGACUGUAAAUAAGUAGAAAUACAUGAGGAUCACCCAUGUAAGGAUAUCGUCAGGAAUACUGACGAGAAGGUACAUCAGUCC”, the “apparent Kd” value was determined as 14.5 nM under setting [3] and 18.1 nM under setting [4].

For the sequence “AGUAGAUCAGGAUAUACAUAAAUGAUAAUUAUGUAACUUCUACAUGAGGAUCACCCAUGUAGAAGGGAUCUACA”, the “apparent Kd” value under setting [3] was determined as 12.6 nM and the “apparent Kd” value under setting [4] turned out to be 13.1 nM.

As for “GUAGCUAUCGGAGGAUAUUCAUAGCCGAAAGGCACAUGAGGAUCACCCAUGUGGCGAAAGCCUUGGGAGAAGGCCGAUAGCUAC”, the “apparent Kd” value is 270 nM under setting [1] and 18.7 nM under setting [2].

As for “GAAUAAUUGAUCCAAUUUAACUACAUGAGGAUCACCCAUGUGCAGGAUAUCGUAAUAUUUAUUUUCGAGAAGGGCAAGAACGGU”, the “apparent Kd” value reads like this: under setting [3], 162 nM; under setting [4], 320 nM.

For “UUGUUUGUAGUGAGGAUAUCGUUGAGGAAGAGGAUCGAGAAGGCACAUGAGGAUCACCCAUGUUAGAUGUGGUU”, the “apparent Kd” value reads like this: under setting [3], 170 nM; under setting [4], 198 nM.

With “GCCAUCGCAUGAGGAUAUGCUCCGGUUUCCGGAGCAGAAGGCAUGUAAUAAAACAUGAGGAUCACCCAUGUAGUUAAGAUGGCA”, the “apparent Kd” value by setting is: under setting [1], 7.94 nM; under setting [2], 6 nM.

For the sequence “UUACUAUCACAGAAGGGUAGAUAGUAUAUAGAUGCAGGAUAUGUGACAUGAGGAUCACCCAUGUUUCACCGACAUGAGGAUCAC”, the “apparent Kd” value is, setting by setting: under setting [3], 60.4 nM; under setting [4], 66.2 nM.

On to “UCAUGAUGGAAGAAGGGAGUCGUGCAUAACAACUCAGGAUAUUUCACAUGAGGAUCACCCAUGUCGAAGUAACAAUGUUGAUUA”, for which the “apparent Kd” value under setting [3] was 15.9 nM and the “apparent Kd” value under setting [4] is 28 nM.

Regarding “GCACAUUUGUAAGGAUAUACAACAUGAGGAUCACCCAUGUGUUGGAAUUUAGUAGAAGGUACAGACAUGAGUAUCACUUUUGUA”, the “apparent Kd” value is, setting by setting: under setting [1], 72.7 nM; under setting [2], 51.9 nM.

As to “UGGUACUAGGGAGGAUAUGGGAAGAUACAUGAGGAUCACCCAUGUUUAAGAAUGCCGGGAGGCAACUAGAAGGCCCUAGUACCU”, the “apparent Kd” value by setting is: under setting [1], 478 nM; under setting [2], 21.2 nM.

“AAGCUGCGCCAGAAGGGACCGACAUGAGGAUCACCCAUGUCCACAAGAGUCAGGAUAUGGCGUGGAGGCUCGUUUAAGUCCAGG”: the “apparent Kd” value worked out at 11.1 nM under setting [1] and 5.19 nM under setting [2].

Take “GGCCUACGAGGAUAUCGCUAGCGGGACAUGAGGAUCACCCAUGUGUCGGACCGCGUCAUGCGAGAAGGUGUAAUGA”: the “apparent Kd” value is, setting by setting: under setting [3], 17.6 nM; under setting [4], 18.4 nM.

Usually apparent Kd stands for a dissociation constant that holds for the conditions of the assay.

For the origin of these results see the EternaBench riboswitch data.
